From article PMC9184248 (Journal of Pesticide Science, 2022)

Experiments:
Assay in all cases: two-electrode voltage clamp, Xenopus oocytes
Type in all cases: cell-based
[1] = biological target: T1, LsRDLR (Laodelphax striatellus RDL GABA receptor) (Laodelphax striatellus, UniProt Q0ECT5, F95S/Y91F)
T1 sequence (Q0ECT5 23-487 Y91F/F95S): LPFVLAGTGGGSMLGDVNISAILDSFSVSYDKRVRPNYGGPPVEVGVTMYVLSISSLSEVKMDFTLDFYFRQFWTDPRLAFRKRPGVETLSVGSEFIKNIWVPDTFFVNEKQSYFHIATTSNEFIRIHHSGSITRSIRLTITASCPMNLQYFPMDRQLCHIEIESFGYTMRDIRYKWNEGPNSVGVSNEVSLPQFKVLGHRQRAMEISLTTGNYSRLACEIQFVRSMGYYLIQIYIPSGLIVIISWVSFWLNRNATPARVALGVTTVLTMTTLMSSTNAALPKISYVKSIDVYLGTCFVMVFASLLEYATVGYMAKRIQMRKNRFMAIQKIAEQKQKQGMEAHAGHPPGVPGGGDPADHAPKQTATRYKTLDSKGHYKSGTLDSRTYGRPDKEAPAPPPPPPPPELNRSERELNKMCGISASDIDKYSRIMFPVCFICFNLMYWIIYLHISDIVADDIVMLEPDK
Procedure, shortened: (§1)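 WT or site-directed mutant LsRDL cRNA (5 ng) injected into defolliculated Xenopus oocytes, which were then held 48 hr at 16°C in SOS (pH 7.6). Clamped at −80 mV, perfused with SOS at 18–20°C. GABA applied for 3 sec at 30–60 sec intervals. EC50 from a four-parameter variable-slope logistic fit; ≥6 oocytes from ≥2 frogs; mean±S.D.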

[2] = biological target: T2, LsRDLR (Laodelphax striatellus RDL GABA receptor) (Laodelphax striatellus, UniProt Q0ECT5, Y91F)
T2 sequence (Q0ECT5 23-487 Y91F): T1 sequence (Q0ECT5 23-487 Y91F/F95S)
Procedure, shortened: as §1

[3] = biological target: T3, LsRDLR (Laodelphax striatellus RDL GABA receptor) (Laodelphax striatellus, UniProt Q0ECT5, F128Y/Y91F)
T3 sequence (Q0ECT5 23-487 Y91F/F128Y): T1 sequence (Q0ECT5 23-487 Y91F/F95S)
Procedure, shortened: as §1

[4] = biological target: T4, LsRDLR (Laodelphax striatellus RDL GABA receptor) (Laodelphax striatellus, UniProt Q0ECT5)
T4 sequence (Q0ECT5 23-487): T1 sequence (Q0ECT5 23-487 Y91F/F95S)
Procedure, shortened: as §1

[5] = biological target: T5, LsRDLR (Laodelphax striatellus RDL GABA receptor) (Laodelphax striatellus, UniProt Q0ECT5, F128Y/F95S/Y91F)
T5 sequence (Q0ECT5 23-487 Y91F/F95S/F128Y): T1 sequence (Q0ECT5 23-487 Y91F/F95S)
Procedure, shortened: as §1

[6] = biological target: T6, LsRDLR (Laodelphax striatellus RDL GABA receptor) (Laodelphax striatellus, UniProt Q0ECT5, F128Y/F95S)
T6 sequence (Q0ECT5 23-487 F95S/F128Y): T1 sequence (Q0ECT5 23-487 Y91F/F95S)
Procedure, shortened: as §1

[7] = biological target: T7, LsRDLR (Laodelphax striatellus RDL GABA receptor) (Laodelphax striatellus, UniProt Q0ECT5, F95S)
T7 sequence (Q0ECT5 23-487 F95S): T1 sequence (Q0ECT5 23-487 Y91F/F95S)
Procedure, shortened: as §1

[8] = biological target: T8, LsRDLR (Laodelphax striatellus RDL GABA receptor) (Laodelphax striatellus, UniProt Q0ECT5, F128Y)
T8 sequence (Q0ECT5 23-487 F128Y): T1 sequence (Q0ECT5 23-487 Y91F/F95S)
Procedure, shortened: as §1

[9] = biological target: T4, LsRDLR (Laodelphax striatellus RDL GABA receptor); conditions: read-out: % of control GABA response remaining at 30 μM gabazine

SMILES: NCCCC(=O)O [GABA]
- EC50 [1]: 63.2 ± 23.8 µM
- EC50 [2]: 131 ± 45 µM
- EC50 [3]: 37.3 ± 11.8 µM
- EC50 [4]: 6.83 ± 3.74 µM
- EC50 [5]: 15.4 ± 3.7 µM
- EC50 [6]: 25.6 ± 11.9 µM
- EC50 [7]: 4.08 ± 1.31 µM
- EC50 [8]: 43.7 ± 10.2 µM

SMILES: COc1ccc(-c2ccc(=N)n(CCCC(=O)O)n2)cc1 [gabazine, 2-(3-carboxypropyl)-6-(4-methoxyphenyl)-2,3-dihydropyridazin-3-iminium bromide]
- remaining activity at 30 µM [9]: 77.8 ± 8%
